Tb MetRS inh: blocks T. brucei methionyl-tRNA synthetase activity | purified T. brucei MetRS, ATP depletion, Kinase-Glo luminescence | inhibition, % at 11.9 µM | 360,000 compounds, 0.4% hits | AID 624268;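 active = inhibition above a per-plate cutoff of the control wells' mean inhibition plus 3 SD, cut at about 5.5% in these data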
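Assay system: T. brucei methionyl-tRNA synthetase, purified | Medium: HEPES buffer with MgCl2, KCl, DTT, spermine, BSA, pyrophosphatase | Compound: 11.9 µM single point | Incubation: 15 min enzyme-compound preincubation, 2 h reaction, 10 min detection, 25 °C | Measured by: Kinase-Glo luciferase luminescence reporting remaining unconsumed ATP | Measure: % inhibition normalized to control-well medians | Replication: Singlicate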
ADAM17 inh: inhibitors of human ADAM17 | AID 720648 | recombinant ADAM17, EDANS/DABCYL FRET peptide cleavage | 370,000 compounds, 0.83% hits | inhibition, % at 6.95 µM;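 active = inhibition above the mean of compounds lying between control limits plus 3 SD, set per campaign, cut at about 8.5% in these data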
ADAM10 inh: ADAM10 inhibition, QFRET primary screen. O14672. recombinant ADAM10, EDANS/DABCYL FRET peptide cleavage, 3 h. inhibition, % at 7 µM. 370,000 compounds, 0.62% hits. AID 720582;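 active = inhibition above a per-campaign cutoff equal to the mean of compounds falling between control-based bounds plus 3 SD, cut at about 20% in these data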
PLC-gamma1 inh: inhibitors of human phospholipase C gamma1; 370,000 compounds, 0.84% hits; inhibition, % at 12.2 µM; P19174; purified PLC-gamma1, fluorogenic substrate, fluorescence; in the data active = inhibition above about 9.5%
PLCb3 inh: blocks human PLC-beta3 enzyme activity; Purified PLC-beta3, fluorogenic substrate, fluorescence; inhibition, % at 12.2 µM; Q01970; 370,000 compounds, 0.18% hits
Target sequence (Q01970 whole entry, looked up): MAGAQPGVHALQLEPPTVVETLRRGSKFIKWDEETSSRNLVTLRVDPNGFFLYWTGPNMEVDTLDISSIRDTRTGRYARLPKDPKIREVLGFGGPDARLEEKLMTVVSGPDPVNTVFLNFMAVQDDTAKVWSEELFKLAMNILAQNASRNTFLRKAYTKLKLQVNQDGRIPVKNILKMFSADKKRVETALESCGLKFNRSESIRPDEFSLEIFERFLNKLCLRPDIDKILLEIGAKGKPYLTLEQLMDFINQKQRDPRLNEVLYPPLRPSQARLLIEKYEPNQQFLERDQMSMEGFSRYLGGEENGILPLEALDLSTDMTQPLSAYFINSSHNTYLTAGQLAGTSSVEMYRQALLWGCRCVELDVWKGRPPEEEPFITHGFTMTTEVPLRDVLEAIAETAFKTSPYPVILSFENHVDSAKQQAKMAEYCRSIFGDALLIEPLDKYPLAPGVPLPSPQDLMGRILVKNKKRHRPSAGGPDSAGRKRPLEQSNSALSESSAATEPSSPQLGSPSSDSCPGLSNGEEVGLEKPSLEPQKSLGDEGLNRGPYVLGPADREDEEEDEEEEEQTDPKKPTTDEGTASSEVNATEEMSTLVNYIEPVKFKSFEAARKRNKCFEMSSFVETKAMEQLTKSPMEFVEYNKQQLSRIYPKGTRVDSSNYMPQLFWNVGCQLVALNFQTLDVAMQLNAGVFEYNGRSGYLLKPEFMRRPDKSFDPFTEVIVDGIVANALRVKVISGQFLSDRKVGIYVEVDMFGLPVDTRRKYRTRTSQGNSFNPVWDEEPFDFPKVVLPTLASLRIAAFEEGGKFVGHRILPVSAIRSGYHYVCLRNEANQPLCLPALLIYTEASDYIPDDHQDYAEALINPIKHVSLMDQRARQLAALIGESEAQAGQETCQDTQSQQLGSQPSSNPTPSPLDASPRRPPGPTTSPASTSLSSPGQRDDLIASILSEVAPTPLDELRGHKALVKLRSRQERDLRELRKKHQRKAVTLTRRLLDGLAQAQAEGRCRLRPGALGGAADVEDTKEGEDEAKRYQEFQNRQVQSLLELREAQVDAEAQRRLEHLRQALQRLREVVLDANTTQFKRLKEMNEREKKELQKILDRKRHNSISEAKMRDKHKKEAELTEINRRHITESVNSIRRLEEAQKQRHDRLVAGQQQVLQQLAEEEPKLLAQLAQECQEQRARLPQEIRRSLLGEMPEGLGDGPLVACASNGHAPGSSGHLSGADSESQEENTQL
PLCg1 ctr: PLC-gamma1 inhibition, counter-screen for PLC-beta3 hits | shares compounds with PLC-gamma1 inh | purified PLC-gamma1, fluorogenic substrate, fluorescence | inhibition, % at 12.3 µM | 3,300 compounds, 3.1% hits | AID 743258; in the data active = inhibition above about 9.5%
PLCbeta3 conf: confirmation of human PLC-beta3 inhibitors | shares compounds with PLC-gamma1 inh | purified PLC-beta3, fluorogenic substrate fluorescence | inhibition, % at 12.3 µM | 3,300 compounds, 1% hits | AID 743261
Each line names hits and unclear results; the compound was inactive in the other large screens (follow-up assays come after a bar, where shown). Shown are actives, neighbours in structure and some others; about 2.3% of the full set was active somewhere. Cut-off read from the data, not from the text of the source, unless noted: active = inhibition above about 11%; inactive = the rest.

CC(O/N=C(\N)c1ccccc1)C(=O)Nc1cccc(C(F)(F)F)c1 (stereo unspecified)	none
CCc1ccc(OCC(=O)NC(C)(C)C)cc1	PLC-gamma1 inh 10 | PLCg1 ctr inactive | PLCbeta3 conf inactive
Cc1cc(/C=C(\C#N)C(=O)Nc2ccc(Cl)cc2)c(C)n1-c1ccc(N2CCOCC2)c([N+](=O)[O-])c1	PLC-gamma1 inh 14 | PLCg1 ctr inactive | PLCbeta3 conf inactive
COc1ccc(N=C2SC(C(=O)Nc3ccc(OC)cc3)CC(=O)N2CCN2CCOCC2)cc1 (stereo unspecified)	none
CC(C)(C)c1ccc(C(=O)NCc2nnc(SCC(=O)N3CCCC3)o2)cc1	none
Cc1ccccc1C(=O)N=c1sccn1C	none
COc1ccc(S(=O)(=O)N2CCC(C(=O)NCCN3CCOCC3)CC2)cc1	PLC-gamma1 inh 12 | PLCg1 ctr inactive | PLCbeta3 conf inactive
CCOC(=O)C1(C)CCCCCN1C(=O)c1ccc(C(F)(F)F)nc1C (stereo unspecified)	none
COc1ccc(CC(=O)NNC(=O)CSc2nnc(Cc3ccc(OC)cc3)n2-c2ccccc2)cc1	none
Cc1ccc(NC(=S)Nc2cccc(-c3n[nH]c(=S)o3)c2)cc1	none
COc1ccc(/C=N/N2CCN(C)CC2)cc1O	PLC-gamma1 inh 11 | PLCg1 ctr inactive | PLCbeta3 conf inactive
CS(=O)(=O)/C(C#N)=C/c1cccn1S(=O)(=O)c1ccccc1	none
Cc1cc(Cl)c(S(=O)(=O)N2CCCC2)cc1OCC(=O)NC1CCCCC1	PLCb3 inh 12 | PLCg1 ctr inactive | PLCbeta3 conf inactive
CSc1ccccc1NC(=O)CN(C)C(=O)/C=C/c1ccccc1	PLC-gamma1 inh 10 | PLCg1 ctr inactive | PLCbeta3 conf inactive
CCOC(=O)c1c(NC(=S)N2CCN(C)CC2)sc(C)c1-c1ccccc1	PLC-gamma1 inh 11 | PLCg1 ctr inactive | PLCbeta3 conf inactive
COc1ccc(CNC(=O)C2(C)Cc3c(-c4cccc(C(N)=O)c4)ccnc3O2)cc1OC (stereo unspecified)	PLC-gamma1 inh 10.3 | PLCg1 ctr inactive | PLCbeta3 conf inactive
CCOC(=O)c1ccc(NC(=S)N(Cc2cccnc2)Cc2ccco2)cc1	none
CCN1C(=O)/C(=C2\SC(=S)N(c3c(C)n(C)n(-c4ccccc4)c3=O)C2=O)c2ccccc21	PLCb3 inh 11 | PLCg1 ctr inactive | PLCbeta3 conf inactive
CC(C)CN1C(=O)NC(NC(=O)c2cccnc2)(C(F)(F)F)C1=O (stereo unspecified)	PLC-gamma1 inh 11 | PLCg1 ctr inactive | PLCbeta3 conf inactive
COc1ccc(C(=O)NC(=S)NNC(=O)c2cnccn2)cc1	none
CCCCc1nnc(NC(=O)CN2C(=O)NC3(CCCCC3)C2=O)s1	none
CC1Cc2nc(SCC(=O)NCC3CCCO3)n(Cc3ccccc3)c(=O)c2S1 (stereo unspecified)	PLC-gamma1 inh 9.6 | PLCg1 ctr inactive | PLCbeta3 conf inactive
COc1cccc(-c2ccc(NC(=O)C3CCCN(Cc4nccn4C)C3)cc2)c1 (stereo unspecified)	none
COC(=O)CCC(=O)N1CCC(CCC(=O)NCc2ccc(F)cc2)CC1	PLC-gamma1 inh 12.7 | PLCg1 ctr inactive | PLCbeta3 conf inactive
CCN(CC)C(=O)CC[C@H]1CC[C@]2(CCCN(C(=O)c3ccco3)C2)O1	none (no result: Tb MetRS inh)
COc1cc2c(cc1OC)CN(CC(=O)Nc1ccc(F)cc1F)CC2	none
NC(=O)Cn1c(=O)n(CCC(=O)Nc2ccc(F)cc2)c(=O)c2sccc21	none
COc1cc(Cl)cc(C(c2c(C(=O)O)[nH]c3ccccc23)c2c(C(=O)O)[nH]c3ccccc23)c1O	PLC-gamma1 inh 10.7 | PLCg1 ctr inactive | PLCbeta3 conf inactive
Cc1cccc(COCC(Cc2ccccc2)N2CCN(C(=O)c3cccc(C)c3)CCC2=O)c1 (stereo unspecified)	none
COC1OCC(O)C(NC(=O)N(C)N=O)C1O (stereo unspecified)	none
O=C(NC(=S)NCC1CCCO1)c1cccc([N+](=O)[O-])c1 (stereo unspecified)	PLC-gamma1 inh 9.6, PLCb3 inh 12 | PLCg1 ctr inactive | PLCbeta3 conf inactive
CC(C)CNc1ncnc2c1ncn2[C@H]1CN(Cc2ccc(-c3ccccc3)cc2)C[C@@H](CO)O1	none
O=C(CCNC(=O)c1ccccc1)NCCc1ccc(Cl)cc1	PLC-gamma1 inh 9.6 | PLCg1 ctr inactive | PLCbeta3 conf inactive
C[C@@H]1CCC[C@@]2(O[C@@H](CCO)C[C@H](O)[C@H]2O)O1	PLC-gamma1 inh 12 | PLCg1 ctr inactive | PLCbeta3 conf inactive
Cc1ccc(S(=O)(=O)N2CCCCC2)cc1NC(=O)c1ccc(=O)[nH]c1	none
CCCS(=O)(=O)NC(=O)C1(C)CCN(C(=O)c2cc(C)n(C(C)(C)C)n2)C1 (stereo unspecified)	none
COCCNc1nc(N)c([N+](=O)[O-])c(NCc2ccccc2)n1	none
CC1(C(=O)NS(=O)(=O)c2ccc(F)cc2F)CCN1C(=O)c1cccc(F)c1 (stereo unspecified)	PLC-gamma1 inh 12 | PLCg1 ctr inactive | PLCbeta3 conf inactive
CCOc1ccccc1C(=O)N/N=C/c1cccc2cccnc12	PLC-gamma1 inh 14.0 | PLCg1 ctr inactive | PLCbeta3 conf inactive
CCC(c1nnnn1-c1ccc2c(c1)OCCO2)N1CCN(CC)CC1 (stereo unspecified)	PLC-gamma1 inh 10 | PLCg1 ctr inactive | PLCbeta3 conf inactive
CN(C)CCCNc1nc(N)c([N+](=O)[O-])c(NCc2ccccc2)n1	PLC-gamma1 inh 9.7 | PLCg1 ctr inactive | PLCbeta3 conf inactive
O=C(Nc1ccnn1C1CCN(CCCC2CCCC2)CC1)c1ccccc1Cl	PLC-gamma1 inh 11 | PLCg1 ctr inactive | PLCbeta3 conf inactive
COc1ccc(N=C2SC(CC(=O)Nc3ccccc3F)C(=O)N2Cc2ccco2)cc1 (stereo unspecified)	none
C=COc1ccc(N2C(=O)c3ccccc3OC2C)cc1 (stereo unspecified)	PLC-gamma1 inh 14 | PLCg1 ctr inactive | PLCbeta3 conf inactive
CC(=O)N(C(C)=O)N1C(=O)C2C3c4ccccc4C(c4ccccc43)C2C1=O (stereo unspecified)	PLC-gamma1 inh 13.2, PLCb3 inh 12.4 | PLCg1 ctr inactive | PLCbeta3 conf inactive
O=C(c1cc(O)c(O)c([N+](=O)[O-])c1)c1ccccc1F	PLC-gamma1 inh 10.0 | PLCg1 ctr inactive | PLCbeta3 conf inactive
O=C1NC(=S)S/C1=C\C=C\c1ccc([N+](=O)[O-])o1	PLC-gamma1 inh 59.6 | PLCg1 ctr 32.5 | PLCbeta3 conf inactive
COc1ccc(C(=O)N2CCN(Cc3ccccc3)CC2)cc1[N+](=O)[O-]	none
Cn1cc(S(=O)(=O)NC[C@H]2O[C@@H](n3cnc4c(N)ncnc43)[C@H](O)[C@@H]2O)cn1	none
Cc1cccc(NC(=O)C2(c3ccccc3)CC2(Cl)Cl)c1 (stereo unspecified)	none

Screening results from PubChem BioAssay.
